From ChEMBL document CHEMBL1821568, “Conjugates of 3α-methoxyserrat-14-en-21β-ol (PJ-1) and 3β-methoxyserrat-14-en-21β-ol (PJ-2) as cancer chemopreventive agents” (Eur J Med Chem, 2011)
pIC50: −log10 of the molar value.

What was measured:
Raji [1] = assay: Inhibition of TPA-induced EBV-early antigen activation in human Raji cells assessed as EA activation at 1000 molar ratio after 48 hrs relative to control; format: cell-based; set-up: scale not given: the % may be the effect or the level left; settings: human gammaherpesvirus 4
Procedure, shortened: (§1)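 Raji cells (non-producer sub-line, spontaneous EA under 0.1%) at 1×10^6/mL, incubated 37 °C for 48 h with n-butyric acid (4 mmol), TPA (32 pmol in DMSO) and compound in DMSO. Dose expressed as mol ratio to TPA (1000, 500, 100, 10). EA-positive cells were detected by indirect immunofluorescence with NPC patient serum, at least 500 cells counted. Assays were run in triplicate. Results are relative to butyrate+TPA control (100%). IC50 given in nM.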

Raji [2] = assay: Inhibition of TPA-induced EBV-early antigen activation in human Raji cells assessed as EA activation at 100 molar ratio after 48 hrs relative to control; format: cell-based; settings: human gammaherpesvirus 4; procedure, shortened: as §1
[3] = Cytotoxicity against human Raji cells carrying EBV genome assessed as cell viability at 1000 molar ratio by trypan blue staining method; format: cell-based; settings: read-out: Activity
Procedure, shortened: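 Raji cells (EBV genome-carrying, in RPMI-1640 with 10% FBS) at 1×10^6/mL, incubated 48 h at 37 °C with n-butyric acid (4 mmol), TPA (32 pmol) and test compound in DMSO. Viability scored by Trypan Blue staining. Molar ratio means mol of compound per mol of TPA (32 pmol).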

Raji [4] = assay: Inhibition of TPA-induced EBV-early antigen activation in human Raji cells assessed as EA activation at 500 molar ratio after 48 hrs relative to control; format: cell-based; set-up: scale not given: the % may be the effect or the level left; settings: human gammaherpesvirus 4; procedure, shortened: as §1
[5] = Inhibition of TPA-induced EBV-early antigen activation in human Raji cells assessed as EA activation after 48 hrs; format: cell-based, human gammaherpesvirus 4; procedure, shortened: as §1
Raji [6] = assay: Inhibition of TPA-induced EBV-early antigen activation in human Raji cells assessed as EA activation at 10 molar ratio after 48 hrs relative to control; format: cell-based; set-up: scale not given: the % may be the effect or the level left; settings: human gammaherpesvirus 4; procedure, shortened: as §1
Mus musculus [7] = species on record: Mus musculus; assay: Toxicity in ICR mouse assessed as erosion at 85 nmol; format: organism-based; settings: in vivo
Mus musculus [8] = assay: Inhibition of DMBA-induced and TPA-promoted carcinogenesis in ICR mouse assessed as reduction of mouse bearing papillomas at 85 nmol administered 1 hr before TPA treatment measured after 20 weeks; format: functional
Procedure, shortened: (§2)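 Female SPF ICR mice, 6 weeks old, 15 per group, backs shaved. Initiation was one topical dose of DMBA (390 nmol) in acetone 0.1 mL. Promotion was TPA (1.7 nmol) twice weekly, with compound given topically at 85 nmol. Papilloma incidence and papillomas per mouse were followed to week 20, and tumor length and width were recorded. Significance was set at P<0.05 versus the DMBA/TPA control.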

Mus musculus [9] = species on record: Mus musculus; assay: Toxicity in ICR mouse assessed as ulcer at 85 nmol; format: organism-based; settings: in vivo
Mus musculus [10] = assay: Inhibition of DMBA-induced and TPA-promoted carcinogenesis in ICR mouse assessed as reduction of mouse bearing papillomas length at 85 nmol administered 1 hr before TPA treatment measured after 20 weeks; format: functional; procedure, shortened: as §2
Mus musculus [11] = species on record: Mus musculus; assay: Toxicity in ICR mouse assessed as lesional damage at 85 nmol; format: organism-based; settings: in vivo
Mus musculus [12] = species on record: Mus musculus; assay: Toxicity in ICR mouse assessed as change in body weight at 85 nmol; format: organism-based; settings: in vivo
Mus musculus [13] = assay: Toxicity in ICR mouse assessed as edema at 85 nmol; format: organism-based; settings: in vivo
Mus musculus [14] = assay: Inhibition of DMBA-induced and TPA-promoted carcinogenesis in ICR mouse assessed as reduction of mouse bearing papillomas width at 85 nmol administered 1 hr before TPA treatment measured after 20 weeks; format: functional; procedure, shortened: as §2
Mus musculus [15] = assay: Inhibition of DMBA-induced and TPA-promoted carcinogenesis in ICR mouse assessed as reduction of mouse bearing papillomas at 85 nmol administered 1 hr before TPA treatment measured after 10 to 15 weeks; format: functional; procedure, shortened: as §2

## CO[C@@H]1CC[C@@]2(C)[C@@H](CC[C@@]3(C)CC4=CC[C@H]5C(C)(C)[C@H](OC(=O)CCC(=O)O)CC[C@]5(C)[C@H]4CC[C@@H]32)C1(C)C
Raji [1]
  Activity: 0%
Raji [2]
  EA activation relative to control: 68.3%
[3]
  viability at 1000 molar ratio: 60%
Raji [4]
  Activity: 32.4%
[5]
  pIC50: 6.55
Raji [6]
  Activity: 92.4%

## CO[C@@H]1CC[C@@]2(C)[C@@H](CC[C@@]3(C)CC4=CC[C@H]5C(C)(C)[C@H](OC(=O)CCC(=O)Oc6ccc([C@@H]7CC(=O)c8c(O)cc(O)cc8O7)cc6)CC[C@]5(C)[C@H]4CC[C@@H]32)C1(C)C
Raji [1]
  Activity: 14.3%
Raji [2]
  EA activation relative to control: 81%
[3]
  viability at 1000 molar ratio: 60%
Raji [4]
  Activity: 48.7%
[5]
  pIC50: 6.33
Raji [6]
  Activity: 100%

## CO[C@@H]1CC[C@@]2(C)[C@@H](CC[C@@]3(C)CC4=CC[C@H]5C(C)(C)[C@H](OC(=O)CCC(=O)Oc6ccc(-c7coc8cc(O)cc(O)c8c7=O)cc6)CC[C@]5(C)[C@H]4CC[C@@H]32)C1(C)C
Raji [1]
  Activity: 12.2%
Raji [2]
  EA activation relative to control: 81%
[3]
  viability at 1000 molar ratio: 60%
Raji [4]
  Activity: 45.9%
[5]
  pIC50: 6.34
Raji [6]
  Activity: 100%

## CO[C@H]1CC[C@@]2(C)[C@@H](CC[C@@]3(C)CC4=CC[C@H]5C(C)(C)[C@H](OC(=O)c6cc(O)c(O)c(O)c6)CC[C@]5(C)[C@H]4CC[C@@H]32)C1(C)C
Raji [1]
  Activity: 2.2%
Mus musculus [7]
  Activity: Non-toxic
Mus musculus [8]
  inhibition (INH): 86.6%
Mus musculus [9]
  Activity: Non-toxic
Mus musculus [10]
  Activity: 18 mm
Raji [2]
  EA activation relative to control: 71.3%
[3]
  viability at 1000 molar ratio: 60%
Mus musculus [11]
  Activity: Non-toxic
Mus musculus [12]
  Activity: Non-toxic
Mus musculus [13]
  Activity: Non-toxic
Raji [4]
  Activity: 36.5%
[5]
  pIC50: 6.54
Raji [6]
  Activity: 91.5%
Mus musculus [14]
  Activity: 15 mm
Mus musculus [15]
  inhibition (INH): 20%

## CO[C@H]1CC[C@@]2(C)[C@@H](CC[C@@]3(C)CC4=CC[C@H]5C(C)(C)[C@H](OC(=O)CC(C)(C)C(=O)O)CC[C@]5(C)[C@H]4CC[C@@H]32)C1(C)C
Raji [1]
  Activity: 0%
Raji [2]
  EA activation relative to control: 67%
[3]
  viability at 1000 molar ratio: 60%
Raji [4]
  Activity: 28.5%
[5]
  pIC50: 6.61
Raji [6]
  Activity: 90.3%

## CO[C@@H]1CC[C@@]2(C)[C@@H](CC[C@@]3(C)C[C@]45CC[C@@H]6C(C)(C)[C@H](OC(=O)CC(C)(C)C(=O)O)CC[C@@]6(C)[C@@]4(CC[C@@H]32)O5)C1(C)C
Raji [1]
  Activity: 0%
Mus musculus [7]
  Activity: Non-toxic
Mus musculus [8]
  inhibition (INH): 93.3%
Mus musculus [9]
  Activity: Non-toxic
Mus musculus [10]
  Activity: 18 mm
Raji [2]
  EA activation relative to control: 68.4%
[3]
  viability at 1000 molar ratio: 60%
Mus musculus [11]
  Activity: Non-toxic
Mus musculus [12]
  Activity: Non-toxic
Mus musculus [13]
  Activity: Non-toxic
Raji [4]
  Activity: 26.6%
[5]
  pIC50: 6.64
Raji [6]
  Activity: 89.6%
Mus musculus [14]
  Activity: 17 mm
Mus musculus [15]
  inhibition (INH): 26.6%

## CO[C@@H]1CC[C@@]2(C)[C@@H](CC[C@@]3(C)CC4=CC[C@H]5C(C)(C)[C@H](OC(=O)CC(C)(C)C(=O)O)CC[C@]5(C)[C@H]4CC[C@@H]32)C1(C)C
Raji [1]
  Activity: 0%
Mus musculus [7]
  Activity: Non-toxic
Mus musculus [8]
  inhibition (INH): 80%
Mus musculus [9]
  Activity: Non-toxic
Mus musculus [10]
  Activity: 16 mm
Raji [2]
  EA activation relative to control: 67.5%
[3]
  viability at 1000 molar ratio: 60%
Mus musculus [11]
  Activity: Non-toxic
Mus musculus [12]
  Activity: Non-toxic
Mus musculus [13]
  Activity: Non-toxic
Raji [4]
  Activity: 29.7%
[5]
  pIC50: 6.60
Raji [6]
  Activity: 91.5%
Mus musculus [14]
  Activity: 14 mm
Mus musculus [15]
  inhibition (INH): 13.3%

## CO[C@H]1CC[C@@]2(C)[C@@H](CC[C@@]3(C)CC4=CC[C@H]5C(C)(C)[C@H](OC(=O)CN6CCCCC6)CC[C@]5(C)[C@H]4CC[C@@H]32)C1(C)C
Raji [1]
  Activity: 13.5%
Raji [2]
  EA activation relative to control: 82%
[3]
  viability at 1000 molar ratio: 60%
Raji [4]
  Activity: 46.3%
[5]
  pIC50: 6.34
Raji [6]
  Activity: 100%

## CO[C@H]1CC[C@@]2(C)[C@@H](CC[C@@]3(C)CC4=CC[C@H]5C(C)(C)[C@H](OC(=O)CCC(=O)O)CC[C@]5(C)[C@H]4CC[C@@H]32)C1(C)C
Raji [1]
  Activity: 0%
Raji [2]
  EA activation relative to control: 69.5%
[3]
  viability at 1000 molar ratio: 60%
Raji [4]
  Activity: 33.6%
[5]
  pIC50: 6.55
Raji [6]
  Activity: 93.8%

## CO[C@H]1CC[C@@]2(C)[C@@H](CC[C@@]3(C)CC4=CC[C@H]5C(C)(C)[C@H](OC(=O)CN)CC[C@]5(C)[C@H]4CC[C@@H]32)C1(C)C
Raji [1]
  Activity: 12%
Raji [2]
  EA activation relative to control: 80.3%
[3]
  viability at 1000 molar ratio: 60%
Raji [4]
  Activity: 42.5%
[5]
  pIC50: 6.35
Raji [6]
  Activity: 100%

## CC1(C)CC[C@]2(C(=O)O)CC[C@]3(C)C(=CC[C@@H]4[C@@]5(C)CC[C@H](O)C(C)(C)[C@@H]5CC[C@]43C)[C@@H]2C1 [OLEANOLIC_ACID]
Raji [1]
  Activity: 12.7%
Raji [2]
  EA activation relative to control: 80%
Raji [4]
  Activity: 30%
[5]
  pIC50: 6.35
Raji [6]
  Activity: 100%

## CO[C@H]1CC[C@@]2(C)[C@@H](CC[C@@]3(C)CC4=CC[C@H]5C(C)(C)[C@H](OC(=O)CCC(=O)Oc6ccc(-c7coc8cc(O)cc(O)c8c7=O)cc6)CC[C@]5(C)[C@H]4CC[C@@H]32)C1(C)C
Raji [1]
  Activity: 12%
Raji [2]
  EA activation relative to control: 79.6%
[3]
  viability at 1000 molar ratio: 60%
Raji [4]
  Activity: 45.2%
[5]
  pIC50: 6.34
Raji [6]
  Activity: 100%

## CO[C@H]1CC[C@@]2(C)[C@@H](CC[C@@]3(C)CC4=CC[C@H]5C(C)(C)[C@H](OC(=O)CCC(=O)Oc6ccc([C@@H]7CC(=O)c8c(O)cc(O)cc8O7)cc6)CC[C@]5(C)[C@H]4CC[C@@H]32)C1(C)C
Raji [1]
  Activity: 14%
Raji [2]
  EA activation relative to control: 80%
[3]
  viability at 1000 molar ratio: 60%
Raji [4]
  Activity: 47.3%
[5]
  pIC50: 6.33
Raji [6]
  Activity: 100%

## CO[C@@H]1CC[C@@]2(C)[C@@H](CC[C@@]3(C)CC4=CC[C@H]5C(C)(C)[C@H](OC(=O)CCC(=O)Oc6ccc(-c7coc8cc(O)ccc8c7=O)cc6)CC[C@]5(C)[C@H]4CC[C@@H]32)C1(C)C
Raji [1]
  Activity: 15.8%
Raji [2]
  EA activation relative to control: 83.4%
[3]
  viability at 1000 molar ratio: 60%
Raji [4]
  Activity: 50.3%
[5]
  pIC50: 6.30
Raji [6]
  Activity: 100%

## COc1c(O)cc(C(=O)O[C@@H]2CC[C@]3(C)[C@H]4CC[C@H]5[C@@](C)(CC[C@H]6C(C)(C)[C@@H](OC)CC[C@@]65C)CC4=CC[C@H]3C2(C)C)cc1O
Raji [1]
  Activity: 4.7%
Raji [2]
  EA activation relative to control: 72.5%
[3]
  viability at 1000 molar ratio: 60%
Raji [4]
  Activity: 37.8%
[5]
  pIC50: 6.43
Raji [6]
  Activity: 93.4%

## CO[C@H]1CC[C@@]2(C)[C@@H](CC[C@@]3(C)CC4=CC[C@H]5C(C)(C)[C@H](OC(=O)CCC(=O)Oc6ccc(-c7coc8cc(O)ccc8c7=O)cc6)CC[C@]5(C)[C@H]4CC[C@@H]32)C1(C)C
Raji [1]
  Activity: 15%
Raji [2]
  EA activation relative to control: 82.6%
[3]
  viability at 1000 molar ratio: 60%
Raji [4]
  Activity: 49.4%
[5]
  pIC50: 6.31
Raji [6]
  Activity: 100%
